Data taken from ChEMBL document CHEMBL3877264, “Quinolidene-rhodanine conjugates: Facile synthesis and biological evaluation” (Eur J Med Chem, 2017).
Converted amounts (≈) assume the structure as drawn.

Assays:
[1] = tested on: Mycobacterium tuberculosis; assay: Growth inhibition of Mycobacterium bovis BCG ATCC 35743 at dormant stage at 50 ug/ml measured after 12 days by nitrate reductase dye based two fold dilution method relative to control; format: functional; conditions: BCG str. ATCC 35743, 288 h, read-out: GI
Summary of the method: (§1)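 M. bovis BCG was grown in Dubos medium and assayed in Mycobacterium pheli minimal medium (pH 6.6), with compounds from DMSO stocks. Incubation lasted 8 days for active and 12 days for dormant cultures. Viability was read by nitrate reductase at 540 nm against cell-free blanks, with vehicle set as 100% growth. Primary screen was at 30, 10 and 3 µg/ml, in triplicate, mean ± SD. MIC was taken from dose-response curves.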

[2] = tested on: Mycobacterium tuberculosis; assay: Growth inhibition of Mycobacterium bovis BCG ATCC 35743 at dormant stage at 0.78 ug/ml measured after 12 days by nitrate reductase dye based two fold dilution method relative to control; format: functional; conditions: BCG str. ATCC 35743, 288 h, read-out: GI; summary of the method: as §1
[3] = Cytotoxicity against […]-differentiated human THP1 cells assessed as growth inhibition at 100 ug/ml measured after 48 hrs by MTT assay relative to control; format: toxicity, cell-based, THP-1; conditions: read-out: GI
Summary of the method: (§2)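 MTT assay with 48 h compound exposure. THP-1 macrophages made by 24 h PMA treatment. Each concentration tested in triplicate in one experiment. % cytotoxicity = (control−test)/(control−blank)×100, with control = cells + DMSO and blank = medium without cells. IC50 from % survival versus concentration plots.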

[4] = Selectivity index, ratio of GI50 for human A549 cells to MIC for Mycobacterium tuberculosis H37Ra ATCC 25177 at dormant stage; format: toxicity, cell-based; conditions: read-out: Selectivity Index
Summary of the method: (§3)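 SI is the cell-line GI50 divided by the dormant-stage mycobacterial MIC. […] THP-1 macrophages were PMA-differentiated for 24 h.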

[5] = Selectivity index, ratio of GI50 for HUVEC to MIC for Mycobacterium bovis BCG ATCC 35743 at dormant stage; conditions: pooled result: one value given for 6 cell lines, strains, targets or settings; summary of the method: as §3
[6] = tested on: Mycobacterium tuberculosis; assay: Growth inhibition of Mycobacterium bovis BCG ATCC 35743 at active stage at 12.5 ug/ml measured after 8 days by nitrate reductase dye based two fold dilution method relative to control; format: functional; conditions: BCG str. ATCC 35743, 192 h, read-out: GI
[7] = tested on: Mycobacterium tuberculosis; assay: Growth inhibition of Mycobacterium tuberculosis H37Ra ATCC 25177 at active stage at 0.78 ug/ml measured after 8 days by XTT dye based two fold dilution method relative to control; format: functional; conditions: H37Ra ATCC 25177, 192 h, read-out: GI
Summary of the method: (§4)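 MTB H37Ra was grown in Dubos medium, then exposed in Mycobacterium pheli minimal medium (pH 6.6) to compounds dissolved in DMSO. The assay ended on day 8 (active) or day 12 (dormant). Viable cells were measured by XTT reduction menadione assay at 470 nm, blank-corrected, relative to vehicle control. Triplicates were expressed as mean ± SD. MIC came from dose-response curves.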

[8] = Cytotoxicity against human PANC1 cells assessed as growth inhibition at 100 ug/ml measured after 48 hrs by MTT assay relative to control; format: toxicity, cell-based, PANC-1; conditions: read-out: GI
[9] = Selectivity index, ratio of GI50 for human HeLa cells to MIC for Mycobacterium tuberculosis H37Ra ATCC 25177 at dormant stage; format: toxicity, cell-based; conditions: read-out: Selectivity Index; summary of the method: as §3
[10] = tested on: Mycobacterium tuberculosis; assay: Growth inhibition of Mycobacterium bovis BCG ATCC 35743 at active stage at 1.56 ug/ml measured after 8 days by nitrate reductase dye based two fold dilution method relative to control; format: functional; conditions: BCG str. ATCC 35743, 192 h, read-out: GI; summary of the method: as §1
[11] = tested on: Mycobacterium tuberculosis; assay: Growth inhibition of Mycobacterium bovis BCG ATCC 35743 at dormant stage measured after 12 days by nitrate reductase dye based two fold dilution method; format: functional; conditions: BCG str. ATCC 35743, 288 h; summary of the method: as §1
[12] = tested on: Mycobacterium tuberculosis; assay: Growth inhibition of Mycobacterium tuberculosis H37Ra ATCC 25177 at active stage at 25 ug/ml measured after 8 days by XTT dye based two fold dilution method relative to control; format: functional; conditions: H37Ra ATCC 25177, 192 h, read-out: GI; summary of the method: as §4
[13] = Selectivity index, ratio of GI50 for human PANC1 cells to MIC for Mycobacterium tuberculosis H37Ra ATCC 25177 at dormant stage; format: toxicity, cell-based, PANC-1; conditions: read-out: Selectivity Index; summary of the method: as §3
[14] = Cytotoxicity against human THP1 cells measured after 48 hrs by MTT assay; format: toxicity, cell-based, THP-1; summary of the method: as §2
[15] = tested on: Mycobacterium tuberculosis; assay: Growth inhibition of Mycobacterium tuberculosis H37Ra ATCC 25177 at active stage at 12.5 ug/ml measured after 8 days by XTT dye based two fold dilution method relative to control; format: functional; conditions: H37Ra ATCC 25177, 192 h, read-out: GI
[16] = tested on: Mycobacterium tuberculosis; assay: Growth inhibition of Mycobacterium bovis BCG ATCC 35743 at dormant stage at 6.25 ug/ml measured after 12 days by nitrate reductase dye based two fold dilution method relative to control; format: functional; conditions: BCG str. ATCC 35743, 288 h, read-out: GI; summary of the method: as §1
[17] = tested on: Mycobacterium tuberculosis; assay: Growth inhibition of Mycobacterium bovis BCG ATCC 35743 at dormant stage at 12.5 ug/ml measured after 12 days by nitrate reductase dye based two fold dilution method relative to control; format: functional; conditions: BCG str. ATCC 35743, 288 h, read-out: GI
[18] = tested on: Staphylococcus aureus; assay: Growth inhibition of Staphylococcus aureus NCIM 2010 at 30 ug/ml measured after 12 hrs relative to control; format: functional; conditions: NCIM 2010, 12 h, read-out: GI
Summary of the method: (§5)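 Bacteria grown in LB at 37 °C and 180 rpm to OD 1. Compounds added to wells, then 0.1% inoculum of 1 OD culture (620 nm). Growth read as OD at 620 nm after 8 h for gram-negative and after 12 h for gram-positive strains.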

[19] = tested on: Mycobacterium tuberculosis; assay: Growth inhibition of Mycobacterium tuberculosis H37Ra ATCC 25177 at dormant stage at 0.78 ug/ml measured after 12 days by XTT dye based two fold dilution method relative to control; format: functional; conditions: H37Ra ATCC 25177, 288 h, read-out: GI; summary of the method: as §4
[20] = tested on: Bacillus subtilis; assay: Growth inhibition of Bacillus subtilis NCIM 2079 at 30 ug/ml measured after 12 hrs relative to control; format: functional; conditions: NCIM 2079, 12 h, read-out: GI; summary of the method: as §5
[21] = Cytotoxicity against human A549 cells assessed as growth inhibition at 100 ug/ml measured after 48 hrs by MTT assay relative to control; format: toxicity, cell-based; conditions: read-out: GI
[22] = tested on: Bacillus subtilis; assay: Growth inhibition of Bacillus subtilis NCIM 2079 at 10 ug/ml measured after 12 hrs relative to control; format: functional; conditions: NCIM 2079, 12 h, read-out: GI; summary of the method: as §5
[23] = tested on: Escherichia coli; assay: Antibacterial activity against Escherichia coli NCIM 2688 measured after 8 hrs; format: functional; conditions: NCIM 2688, 8 h; summary of the method: as §5
[24] = Cytotoxicity against primary HUVEC assessed as growth inhibition at 100 ug/ml measured after 48 hrs by MTT assay relative to control; format: toxicity, cell-based; conditions: human, read-out: GI
[25] = tested on: Staphylococcus aureus; assay: Growth inhibition of Staphylococcus aureus NCIM 2010 at 3 ug/ml measured after 12 hrs relative to control; format: functional; conditions: NCIM 2010, 12 h, read-out: GI; summary of the method: as §5
[26] = tested on: Mycobacterium tuberculosis; assay: Growth inhibition of Mycobacterium tuberculosis H37Ra ATCC 25177 at active stage at 50 ug/ml measured after 8 days by XTT dye based two fold dilution method relative to control; format: functional; conditions: H37Ra ATCC 25177, 192 h, read-out: GI; summary of the method: as §4
[27] = Cytotoxicity against […]-differentiated human THP1 cells measured after 48 hrs by MTT assay; format: toxicity, cell-based, THP-1; summary of the method: as §2
[28] = Cytotoxicity against human A549 cells measured after 48 hrs by MTT assay; format: toxicity, cell-based
[29] = tested on: Mycobacterium tuberculosis; assay: Growth inhibition of Mycobacterium tuberculosis H37Ra ATCC 25177 at dormant stage at 3.13 ug/ml measured after 12 days by XTT dye based two fold dilution method relative to control; format: functional; conditions: H37Ra ATCC 25177, 288 h, read-out: GI; summary of the method: as §4
[30] = Cytotoxicity against human HeLa cells measured after 48 hrs by MTT assay; format: toxicity, cell-based

Row | SMILES | inhibition of growth at 50 µg/mL [1] [%] | inhibition of growth at 0.78 µg/mL [2] [%] | inhibition at 48 h, 100 ug/ml [3] [%] | inhibition of growth at 0.78 µg/mL [7] [%] | inhibition at 48 h, 100 ug/ml [8] [%] | IC50 [11] [mg/L] | IC90 [11] [mg/L] | inhibition of growth at 25 µg/mL [12] [%] | GI50 at 48 h [14] [mg/L] | inhibition of growth at 12.5 µg/mL [15] [%] | inhibition of growth at 6.25 µg/mL [16] [%] | inhibition of growth at 12.5 µg/mL [17] [%] | inhibition of growth at 30 µg/mL [18] [%] | inhibition of growth at 0.78 µg/mL [19] [%] | inhibition of growth at 30 µg/mL [20] [%] | inhibition at 48 h, 100 ug/ml [21] [%] | inhibition of growth at 10 µg/mL [22] [%] | MIC [23] [mg/L] | inhibition at 48 h, 100 ug/ml [24] [%] | inhibition of growth at 3 µg/mL [25] [%] | also measured
1 | COc1ccc2nc(Cl)c(/C=C3\SC(=S)NC3=O)cc2c1 | 99 | -31.1 | 30.2 | -20.6 | 24.9 | 2.9 (≈ 8.61 µM) | 6.8 (≈ 20.2 µM) | 90.2 | > 100 | 85.2 | 89.9 | 93.8 | 103 | -36 | 21.2 | 22.2 | 22.7 | > 30 | 29.4 | 68.7 | selectivity ratio [4]: 20.8; Selectivity Index [5]: 14.7; inhibition of growth at 12.5 µg/mL [6]: 96%; selectivity ratio [9]: 20.8; inhibition of growth at 1.56 µg/mL [10]: -39.1%; selectivity ratio [13]: 20.8; inhibition of growth at 50 µg/mL [26]: 101%; GI50 at 48 h [27]: > 100 mg/L; GI50 at 48 h [28]: > 100 mg/L; inhibition of growth at 3.13 µg/mL [29]: 4.7%; GI50 at 48 h [30]: > 100 mg/L
2 | O=C1NC(=S)S/C1=C\c1cc2cc(F)ccc2nc1Cl | 100 | -38.3 | 19.2 | 9.07 | 37.5 | 3.9 (≈ 12 µM) | 5.2 (≈ 16 µM) | 101 | > 100 | 99.9 | 100 | 100 | 101 | -24.1 | -3.29 | 40 | 2.58 | > 30 | 34.2 | 45.3 | selectivity ratio [4]: 5.6; Selectivity Index [5]: 18.9; inhibition of growth at 12.5 µg/mL [6]: 98.3%; selectivity ratio [9]: 5.6; inhibition of growth at 1.56 µg/mL [10]: -13.2%; selectivity ratio [13]: 5.6; inhibition of growth at 50 µg/mL [26]: 119%; GI50 at 48 h [27]: > 100 mg/L; GI50 at 48 h [28]: > 100 mg/L; inhibition of growth at 3.13 µg/mL [29]: 28.4%; GI50 at 48 h [30]: > 100 mg/L
3 | O=C(O)CN1C(=O)/C(=C/c2cc3cc(F)ccc3nc2Cl)SC1=S | 99.8 | 98.5 | 14.5 | -48.2 | 20.8 | > 30 | > 30 | 10.4 | > 100 | -3.91 | 100 | 99.8 | -19 | -24 | -5.15 | 33.7 | -2.7 | > 30 | 31.2 | -0.864 | inhibition of growth at 50 µg/mL [26]: 82.8%; GI50 at 48 h [27]: > 100 mg/L; GI50 at 48 h [28]: > 100 mg/L; inhibition of growth at 3.13 µg/mL [29]: 9.18%; GI50 at 48 h [30]: > 100 mg/L
